{"data": "Measurements of several laboratories", "target": "Serine/threonine-protein kinase N1 (PKN1, Homo sapiens, UniProt Q16512)", "note": "Compare with care: the assays were run in different laboratories."}
{"SMILES": "Cn1cncc1C1=CN(c2ncnc3[nH]cnc23)CCS1", "read-out": "enzyme activity", "action": "inhibitor", "technique": "radiometric", "concentration": "2 µM", "endpoint": "inhibition", "value": "87.7%"}
{"SMILES": "CS(=O)(=O)N1CCCC(NC(=O)[C@H](CCC2CCCCC2)NC(=O)c2ccc(CNc3ncnc4c3nnn4-c3ccccc3)cc2)C1 (some centres unmarked)", "read-out": "cell-free assay", "technique": "competition with immobilised ligand", "concentration": "0.1 µM", "endpoint": "remaining binding", "value": "98%"}
{"SMILES": "N#CCCc1ccc2c(c1)-c1[nH]c3ccc([N+](=O)[O-])cc3c1CC(=O)N2", "read-out": "cell-free assay", "concentration": "0.5 µM", "endpoint": "remaining signal", "value": "78%"}
{"SMILES": "Cn1c2c(c3ccc(Cl)c(Cl)c31)C(C#N)C1(CCCC1)NC2=O (centres unmarked)", "read-out": "thermal stability", "technique": "DSF", "concentration": "10 µM", "endpoint": "ΔTm", "value": "-0.5 °C"}
{"SMILES": "CN(C)c1ccc(-c2nc3ncc(Cl)c(N4CCN(CC(=O)Nc5nccs5)CC4)c3[nH]2)cc1", "read-out": "enzyme activity", "action": "inhibitor", "concentration": "1 µM", "endpoint": "activity vs control", "value": "32%"}
{"SMILES": "O=C(Nc1cnn(-c2csc(C(=O)NC3COC3)c2)c1)Nc1ccccc1Cl", "read-out": "enzyme activity", "action": "inhibitor", "concentration": "5 µM", "endpoint": "remaining activity", "value": "110%"}
{"SMILES": "CC#CC(=O)Nc1cc2c(Nc3ccc(F)c(Cl)c3)ncnc2cn1", "read-out": "enzyme activity", "action": "inhibitor", "concentration": "1 µM", "endpoint": "activity vs control", "value": "81%"}
{"SMILES": "Cc1ccc(C(=O)NCc2ccsc2)cc1C#Cc1cn(C(C)C)c2ncnc(N)c12", "read-out": "enzyme activity", "action": "inhibitor", "concentration": "1 µM", "endpoint": "activity vs control", "value": "93%"}
{"SMILES": "COc1cc(N2CCOCC2)ccc1NC(=O)c1csc(-c2cccnc2)n1", "read-out": "enzyme activity", "action": "inhibitor", "concentration": "1 µM", "endpoint": "activity vs control", "value": "87%"}
{"SMILES": "O=C(NC[C@@H]1[C@H]2CN(C(=O)OCc3cc(C(F)(F)F)cc(C(F)(F)F)c3)C[C@@H]12)c1ccc2[nH]nnc2c1", "read-out": "cell-free assay", "technique": "competition with immobilised ligand", "concentration": "1 µM", "endpoint": "remaining binding", "value": "100%"}
{"SMILES": "COc1cc(Cl)c(C(=O)N[C@@H](CN[C@H]2CC[C@@H](N)CC2)Cc2ccc(C#N)cc2)cc1-c1ccc(CN[C@H](C)c2ccc(C)cc2)o1", "read-out": "enzyme activity", "action": "inhibitor", "concentration": "1 µM", "endpoint": "remaining activity", "value": "108%"}
{"SMILES": "CC(C)NC[C@@H](C(=O)N1CCN(c2ncnc3c2[C@H](C)C[C@H]3O)CC1)c1ccc(Cl)cc1", "read-out": "enzyme activity", "action": "inhibitor", "concentration": "1 µM", "endpoint": "activity vs control", "value": "1%"}
{"SMILES": "O=C1NC(c2ccccn2)Sc2ccccc21 (centres unmarked)", "read-out": "cell-free assay", "technique": "competition with immobilised ligand", "concentration": "1 µM", "endpoint": "remaining binding", "value": "60%"}
{"SMILES": "Cn1c2c(Cl)c(Cl)ccc2c2cc[nH]c(=O)c21", "read-out": "thermal stability", "technique": "DSF", "concentration": "10 µM", "endpoint": "ΔTm", "value": "0.9 °C"}
{"SMILES": "O=C(Nc1cccnn1)N1CC(C/C=C/c2cncc(Oc3ccc(C(F)(F)F)cn3)n2)C1", "read-out": "cell-free assay", "technique": "competition with immobilised ligand", "concentration": "1 µM", "endpoint": "remaining binding", "value": "100%"}
{"SMILES": "O=C1Nc2ccc(Cl)cc2C1=Cc1cc(Cl)c(O)c(Cl)c1", "read-out": "cell-free assay", "concentration": "0.5 µM", "endpoint": "remaining signal", "value": "93%"}
{"SMILES": "Cc1nc(C2CCN(C(=O)c3ccc(OC(F)(F)F)cc3N)CC2)c2ncc(N3CCN(C)CC3)cc2n1", "read-out": "cell-free assay", "technique": "competition with immobilised ligand", "concentration": "1 µM", "endpoint": "remaining binding", "value": "100%"}
{"SMILES": "COc1ncc(Nc2ncc([C@@H](C)N3CCN(S(C)(=O)=O)CC3)cc2-c2nc(C)nc(N)n2)cc1F", "read-out": "enzyme activity", "action": "inhibitor", "concentration": "1 µM", "endpoint": "activity vs control", "value": "94%"}
{"SMILES": "CNC(=O)c1ccc(Nc2ncc(C(F)(F)F)c(NCc3nccnc3N(C)S(C)(=O)=O)n2)cc1", "read-out": "cell-free assay", "technique": "competition with immobilised ligand", "concentration": "0.1 µM", "endpoint": "remaining binding", "value": "100%"}
{"SMILES": "C[C@H]1CCN(c2nccc(-c3cnn4ncccc34)n2)C1", "read-out": "binding", "concentration": "1 µM", "endpoint": "remaining binding", "value": "100%"}
{"SMILES": "Nc1ncnc2occ(-c3ccc(NC(=O)Nc4cc(C(F)(F)F)ccc4F)cc3)c12", "read-out": "cell-free assay", "action": "inhibitor", "concentration": "20 µM", "endpoint": "remaining signal", "value": "83%"}
{"SMILES": "Cl.OC1CCC(Nc2ncc3nc(Nc4c(F)cc(F)cc4F)n(C4CCOC4)c3n2)CC1 (centres unmarked)", "read-out": "enzyme activity", "action": "inhibitor", "concentration": "1 µM", "endpoint": "activity vs control", "value": "98%"}
{"SMILES": "Cc1c[nH]c2nccc(Oc3c(F)cc(Nc4cc(Cl)nc(N)n4)cc3F)c12", "read-out": "cell-free assay", "technique": "competition with immobilised ligand", "concentration": "0.1 µM", "endpoint": "remaining binding", "value": "72%"}
